Values belong to the compound of their own block, whether it stands above or below them.
Legend:
D(1A) dopamine receptor [1] = target: T1, D(1A) dopamine receptor (Rattus norvegicus, UniProt P18901); experiment: Affinity for dopamine receptor D1 binding measured by competition against [3H]-SCH- 23390 to rat striatal membrane; set-up: species or system Striatum
How it was run: (§1)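 Competition binding against [³H]SCH 23390 at D1 sites in rat striatal (caudate putamen) membranes. Ki values are means ± SEM of at least three determinations, each run in triplicate.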

D(2) dopamine receptor = D(2) dopamine receptor (Rattus norvegicus, UniProt P61169); experiment: Affinity for Dopamine receptor D2 binding measured by sulpiride […] to rat striatal membrane; set-up: species or system Striatum
D(2) dopamine receptor, sequence (P61169 whole entry): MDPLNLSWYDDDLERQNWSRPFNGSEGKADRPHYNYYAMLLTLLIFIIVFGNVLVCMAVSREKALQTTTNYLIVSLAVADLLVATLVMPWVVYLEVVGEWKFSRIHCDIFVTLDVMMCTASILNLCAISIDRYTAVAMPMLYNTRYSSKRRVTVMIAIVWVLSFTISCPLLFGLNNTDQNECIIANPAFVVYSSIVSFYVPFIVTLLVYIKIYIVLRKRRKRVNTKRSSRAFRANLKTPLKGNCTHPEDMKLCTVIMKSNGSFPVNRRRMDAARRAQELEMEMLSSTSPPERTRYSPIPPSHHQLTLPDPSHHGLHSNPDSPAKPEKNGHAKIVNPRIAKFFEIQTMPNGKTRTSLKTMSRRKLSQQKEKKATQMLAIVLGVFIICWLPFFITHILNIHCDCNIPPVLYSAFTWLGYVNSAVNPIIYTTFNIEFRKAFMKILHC
How it was run: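 Competition binding against [³H]sulpiride at D2 sites in rat striatal (caudate putamen) membranes. Ki values are means ± SEM of at least three determinations, each run in triplicate.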

D(1A) dopamine receptor [2] = target: T1, D(1A) dopamine receptor; experiment: Dopamine receptor D1 antagonistic activity as ability to block dopamine-stimulated adenylate cyclase in rat caudate; type: functional
D(1A) dopamine receptor [3] = target: T1, D(1A) dopamine receptor; experiment: Affinity for Dopamine receptor D1 binding measured by competition against [3H]-SCH- 23390 to rat striatal membrane; set-up: species or system Striatum; how it was run: as §1

T1 sequence (P18901 whole entry): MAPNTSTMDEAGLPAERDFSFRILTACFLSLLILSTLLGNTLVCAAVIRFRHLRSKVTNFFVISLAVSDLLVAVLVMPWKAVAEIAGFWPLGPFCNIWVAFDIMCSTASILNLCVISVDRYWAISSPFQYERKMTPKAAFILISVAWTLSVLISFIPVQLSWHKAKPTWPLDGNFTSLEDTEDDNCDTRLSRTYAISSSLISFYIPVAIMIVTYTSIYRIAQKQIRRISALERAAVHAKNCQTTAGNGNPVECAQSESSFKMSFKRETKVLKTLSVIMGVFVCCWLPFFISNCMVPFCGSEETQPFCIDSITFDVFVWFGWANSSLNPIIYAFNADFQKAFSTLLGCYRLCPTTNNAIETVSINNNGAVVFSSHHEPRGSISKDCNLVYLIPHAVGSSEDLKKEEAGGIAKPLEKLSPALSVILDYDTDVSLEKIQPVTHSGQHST

Ki (D(1A) dopamine receptor [1]): 120 nM | Ki (D(2) dopamine receptor; read-out: Ki): 858 nM
Structure (SMILES): CN(C)c1ccc(/C=C/CN2CCc3cc(Br)c(O)cc3C(c3ccccc3)C2)cc1 (stereo unspecified)

Ki (D(1A) dopamine receptor [2]): 18.4 nM | Ki (D(2) dopamine receptor; read-out: Ki): 345 nM
Structure (SMILES): CN(C)c1ccc(/C=C/CN2CCc3cc(Cl)c(O)cc3C(c3ccccc3)C2)cc1 (stereo unspecified)

Ki (D(1A) dopamine receptor [3]): 88.4 nM
Structure (SMILES): CN(C)c1ccc(CCN2CCc3cc(Cl)c(O)cc3C(c3ccccc3)C2)cc1 (stereo unspecified)

The remaining lines, values behind:

Structure (SMILES): Oc1cc2c(cc1Br)CCN(C/C=C/c1ccccc1)CC2c1ccccc1 (stereo unspecified)
Ki (D(1A) dopamine receptor [1]): 209 nM | Ki (D(2) dopamine receptor): Insoluble

Structure (SMILES): CN(C)CCCCN1CCc2cc(Cl)c(O)cc2C(c2ccccc2)C1 (stereo unspecified)
Ki (D(2) dopamine receptor; read-out: Ki): 3450 nM

Structure (SMILES): CN(C)CCCCCCN1CCc2cc(Cl)c(O)cc2C(c2ccccc2)C1 (stereo unspecified)
Ki (D(1A) dopamine receptor [2]): 21 nM | Ki (D(2) dopamine receptor; read-out: Ki): 4130 nM

Structure (SMILES): COc1cc2c(cc1Br)CCN(C/C=C/c1ccc(N(C)C)cc1)CC2c1ccccc1 (stereo unspecified)
Ki (D(2) dopamine receptor; read-out: Ki): 2000 nM

Reference: ChEMBL document CHEMBL1129618, “(+/-)-3-[4'-(N,N-dimethylamino)cinnamyl]benzazepine analogs: novel dopamine D1 receptor antagonists” (J Med Chem, 1996)
